Measurements from different studies.
Compare with care: the assays were run in different laboratories. Converted amounts (≈) assume the structure as drawn.
Organism: Pichia kudriavzevii

SMILES	observed	method	strain	time	endpoint	value
CC(C)C1=CC2=CC(=O)[C@H]3C(C)(C)CCC[C@]3(C)C2=C(O)C1=O	microbial growth	–	ATCC6258	–	IC50	12 µg/mL
CC(=O)N1CCN(c2ccc(OCC3COC(Cn4ccnc4)(c4ccc(Cl)cc4Cl)O3)cc2)CC1 (stereo not shown)	microbial growth	–	–	–	MIC90	1 µg/mL (≈ 1.88 µM)
CCCCCCCCCCN1CCN(CC(O)(Cn2cncn2)c2ccc(F)cc2F)CC1 (stereo not shown)	microbial growth	broth dilution	ATCC6258	48 h	MIC	1.95 µg/mL (≈ 4.21 µM)
COc1cc(NC(C)CCCN)c2nc(C(C)(C)C)ccc2c1Oc1ccc(Cl)c(Cl)c1 (stereo not shown)	microbial growth	–	ATCC6258	–	IC50	8.65 µg/mL
C[C@@H]1[C@H](O)[C@@H](C)/C=C/C=C/C=C/C=C/C=C/C=C/C=C/[C@H](O[C@@H]2O[C@H](C)[C@@H](O)[C@H](N)[C@@H]2O)C[C@@H]2O[C@](O)(C[C@@H](O)C[C@@H](O)[C@H](O)CC[C@@H](O)C[C@@H](O)CC(=O)O[C@H]1C)C[C@H](O)[C@H]2C(=O)O	microbial killing	–	ATCC6258	–	MFC	1.25 µg/mL (≈ 1.35 µM)
C[C@@H]1[C@H](O)[C@@H](C)/C=C/C=C/C=C/C=C/C=C/C=C/C=C/[C@H](O[C@@H]2O[C@H](C)[C@@H](O)[C@H](N)[C@@H]2O)C[C@@H]2O[C@](O)(C[C@@H](O)C[C@@H](O)[C@H](O)CC[C@@H](O)C[C@@H](O)CC(=O)O[C@H]1C)C[C@H](O)[C@H]2C(=O)O	microbial growth	–	ATCC6258	–	IC50	0.56 µM
CCCCCCOc1c(OC)cc(NC(C)CCCN)c2nc(C(C)(C)C)cc(C)c12 (stereo not shown)	microbial killing	–	ATCC6258	–	MFC	5 µg/mL (≈ 11.6 µM)
CCCCCCCCCCCN1CCN(CC(O)(Cn2cncn2)c2ccc(F)cc2F)CC1 (stereo not shown)	microbial growth	broth dilution	ATCC6258	48 h	MIC	1.95 µg/mL (≈ 4.08 µM)
CCCCCOc1c(OC)cc(NC(C)CCCNC(=O)C(N)CC(C)C)c2nc(C(C)(C)C)ccc12 (stereo not shown)	microbial killing	–	ATCC6258	–	MFC	10 µg/mL (≈ 19.4 µM)
CC[C@H](C)C[C@H](C)CCCCCCCCC(=O)N[C@H]1C[C@@H](O)[C@@H](NCCN)NC(=O)[C@@H]2[C@@H](O)CCN2C(=O)[C@H]([C@H](O)CCN)NC(=O)[C@H]([C@H](O)[C@@H](O)c2ccc(O)cc2)NC(=O)[C@@H]2C[C@@H](O)CN2C(=O)[C@H]([C@@H](C)O)NC1=O	microbial growth	broth dilution	ATCC6258	48 h	MIC	0.48 µg/mL (≈ 0.439 µM)
OC(Cn1cncn1)(Cn1cncn1)c1ccc(F)cc1F	microbial growth	broth dilution	–	24 h	MIC90	256 µg/mL (≈ 836 µM)
C#CCCCCCCCCC=CCC(O)CC(O)CO (stereo not shown)	microbial growth	broth dilution	ATCC6258	–	IC50	> 8 µg/mL
C[C@@H]1[C@H](O)[C@@H](C)/C=C/C=C/C=C/C=C/C=C/C=C/C=C/[C@H](O[C@@H]2O[C@H](C)[C@@H](O)[C@H](N)[C@@H]2O)C[C@@H]2O[C@](O)(C[C@@H](O)C[C@@H](O)[C@H](O)CC[C@@H](O)C[C@@H](O)CC(=O)O[C@H]1C)C[C@H](O)[C@H]2C(=O)O	microbial growth	broth dilution	ATCC6258	48 h	MIC	3.9 µg/mL (≈ 4.22 µM)
C[C@@H](c1ncncc1F)[C@](O)(Cn1cncn1)c1ccc(F)cc1F	microbial growth	–	–	–	MIC90	0.25 µg/mL (≈ 0.716 µM)
C#CCCCCCCCCCCCC(O)CC(O)CO (stereo not shown)	microbial growth	broth dilution	ATCC6258	–	IC50	> 200 µg/mL
CCCCCCOc1c(OC)cc(NC(C)CCCNC(=O)C(N)Cc2cnc[nH]2)c2nc(C(C)(C)C)ccc12 (stereo not shown)	microbial killing	–	ATCC6258	–	MFC	> 20 µg/mL
CCCCCN1CCNCC1	microbial growth	broth dilution	ATCC6258	48 h	MIC	> 31.3 µg/mL
CCCCCOc1c(OC)cc(NC(C)CCCNC(=O)C(N)Cc2cc3ccccc3[nH]2)c2nc(C(C)(C)C)ccc12 (stereo not shown)	microbial growth	–	ATCC6258	–	IC50	4.28 µg/mL
CN1CCNCC1	microbial growth	broth dilution	ATCC6258	48 h	MIC	> 31.3 µg/mL
CCCCCOc1c(OC)cc(NC(C)CCCNC(=O)C(N)Cc2ccccc2)c2nc(C(C)(C)C)ccc12 (stereo not shown)	microbial growth	–	ATCC6258	–	IC50	7.37 µg/mL
OC(Cn1cncn1)(Cn1cncn1)c1ccc(F)cc1F	microbial growth	–	–	–	MIC90	64 µg/mL (≈ 209 µM)
CCCCCCCCOc1c(OC)cc(NC(C)CCCN)c2nc(C(C)(C)C)ccc12 (stereo not shown)	microbial growth	–	ATCC6258	–	IC50	5.82 µg/mL
Fc1ccc(C2(Cn3cncn3)CO2)c(F)c1 (stereo not shown)	microbial growth	broth dilution	ATCC6258	48 h	MIC	> 31.3 µg/mL
CCCCCCCOc1c(OC)cc(NC(C)CCCN)c2nc(C(C)(C)C)cc(C)c12 (stereo not shown)	microbial growth	–	ATCC6258	–	IC50	2.89 µg/mL
C[C@@H]1[C@H](O)[C@@H](C)/C=C/C=C/C=C/C=C/C=C/C=C/C=C/[C@H](O[C@@H]2O[C@H](C)[C@@H](O)[C@H](N)[C@@H]2O)C[C@@H]2O[C@](O)(C[C@@H](O)C[C@@H](O)[C@H](O)CC[C@@H](O)C[C@@H](O)CC(=O)O[C@H]1C)C[C@H](O)[C@H]2C(=O)O	microbial growth	broth dilution	ATCC6258	–	IC50	0.65 µg/mL
